Screening results (PubChem BioAssay)
An excerpt weighted towards active compounds, which were near 4% of everything screened.
CHOP inh = inhibitors of CHOP promoter induction, primary screen, cell-based, unfolded protein response, luciferase reporter. hit rate 3.8% among 220,000. CHO-K1 CHOP-promoter luciferase, tunicamycin-induced, 15-18 h. inhibition, % at 10 µM. AID 2732, 2010;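 active means compounds that reduced the stress-induced luciferase reporter signal by more than about 70% of percent inhibition, limit read from the data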;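 further: 0% = tunicamycin plus vehicle and 100% = wells without tunicamycin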
Hsp70 activator = Hsp70 transcriptional activators, primary screen, cell-based, HeLa, Hsp70 promoter luciferase, luminescence, 10 µM. HeLa Hsp70 promoter luciferase reporter; scaled: vehicle 0, proteasome-inhibitor control 100%. activation, % at 10 µM. hit rate 0.04% among 200,000. AID 1203, 2008;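 active means activation above the mean across all tested compounds plus 3 SD, cutoff set per campaign, cut at about 5.5% in these data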;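 further: 100% = MG132 at 30 µM as the positive control and 0% = DMSO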
S1P3 antagonist = S1P3 receptor antagonists, primary screen, cell-based | CHO S1P3 NFAT-BLA reporter, FRET fluorescence, antagonist mode | inhibition, % at 4.98 µM | hit rate 0.27% among 170,000 | AID 485, 2006;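 active means inhibition above the plate cutoff, the mean inhibition of test wells on that plate plus 3 SD, cut at about 28% in these data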;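 further: cells challenged with S1P at its EC80 of 0.8 µM; blue over green emission ratio from cleaved BLA substrate after 4 h stimulation; 0% = S1P-stimulated wells and 100% = unstimulated DMSO-only wells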
Target sequence (Q99500 whole entry, looked up): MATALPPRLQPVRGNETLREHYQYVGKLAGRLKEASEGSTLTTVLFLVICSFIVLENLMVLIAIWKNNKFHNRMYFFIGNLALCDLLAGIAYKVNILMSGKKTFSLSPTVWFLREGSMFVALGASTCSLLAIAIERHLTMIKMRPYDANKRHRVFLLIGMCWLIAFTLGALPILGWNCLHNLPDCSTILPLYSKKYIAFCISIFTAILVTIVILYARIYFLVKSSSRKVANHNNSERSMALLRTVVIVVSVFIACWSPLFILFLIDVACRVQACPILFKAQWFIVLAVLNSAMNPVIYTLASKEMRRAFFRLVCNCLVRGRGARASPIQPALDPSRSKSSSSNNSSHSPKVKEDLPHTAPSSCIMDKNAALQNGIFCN
Mdm2 ligase inh = MDM2-luciferase reporter signal enhancers, primary screen, MDM2 E3 ligase inhibitor project, cell-based, luminescence, 1536-well | AID 1230, 2008 | hit rate 0.11% among 210,000 | signal enhancement, % at 5 µM | E3 ubiquitin-protein ligase Mdm2 (Homo sapiens), Q00987 | cell-based MDM2 ubiquitination luciferase reporter, 2 h; 0 = plate control, 100 = twice control, blank-subtracted;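 active means signal enhancement of 30% or more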;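 further: luminescence tracks abundance of the self-degrading MDM2-luciferase fusion protein; higher signal means inhibition of MDM2 E3 ligase activity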
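system = mammalian cells stably expressing self-ubiquitinating, self-degrading MDM2 E3–luciferase fusion | quantity = 2000 cells per well seeded | incubation = 4 h cell settling then 2 h compound exposure, 37 °C | signal = SteadyLite luminescence, 15 min reagent step | benchmarks = plate control and blank wells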
* = called active by the depositor; nt = no result shown.

SMILES | CHOP inh | Hsp70 activator | S1P3 antagonist | Mdm2 ligase inh
COc1ccc(C(=O)OCc2cc3cccc(C)c3[nH]c2=O)cc1 | 81* | 0 | 15 | 8
COc1ccc(S(=O)(=O)Nc2ccc3ccccc3c2)cc1C | 89* | 0 | nt | -24
Cc1cc(Nc2ccccc2)c2c([N+](=O)[O-])c(C)cc(C)c2n1 | 92* | 0 | nt | 4
CCc1ccc(NC(=O)CN2C(=O)C(=O)N(Cc3ccccc3)C2=O)cc1 | 13 | 0 | -10 | 4
Cc1ccc(C(=O)Nc2ccc(C(=O)N/N=C/c3c[nH]c4ccccc34)cc2)cc1 | -18 | 0 | 8 | nt
Nc1ccc2oc(-c3cccc4ccccc34)nc2c1 | 81* | -1 | 7 | -16
O=C(Nc1ccc(Oc2ccc(NC(=O)Nc3ccccc3Cl)cc2)cc1)Nc1ccccc1Cl | 94* | nt | -1 | -8
Cc1ccc(C2=NNC(c3ccc(Cl)cc3)=Nc3ccccc32)o1 | 28 | 0 | 0 | -5
O=c1cc(-c2ccccc2)nc(SCCOc2ccccc2Cl)[nH]1 | 74* | 0 | 12 | -21
O=C(N/N=C/c1cccs1)c1cccc(S(=O)(=O)Nc2ccc(Cl)cc2)c1 | 7 | 0 | 3 | -2
CCC(C)(C)NC(=O)CCn1c(-c2ccccc2)cc(C(C)=O)c1C | -12 | 0 | -11 | 0
Cc1nn(-c2ccccc2)c(OC(=O)c2cccs2)c1S(=O)(=O)c1ccc([N+](=O)[O-])cc1 | 45 | 0 | nt | -14
CCOc1cc2[nH]c(=O)n(CCCC(=O)N(C)Cc3ccccc3)c(=O)c2cc1OCC | 6 | 0 | -10 | -7
CCc1cccc2c1NC(=O)C21N2CCCC2C(C(=O)c2ccc3ccccc3c2)C12C(=O)Nc1ccccc12 (stereo unspecified) | -27 | 0 | -18 | 1
Cc1cc(C(=O)Nc2ccc3c(c2)OCO3)cs1 | -61 | 0 | 9 | -22
COc1ccccc1CNC(=O)c1csc(Cc2ccc(Cl)cc2)n1 | 80* | 0 | nt | -12
CCN(CC)C(=O)Cn1cc(C(=O)C(=O)N2CCCc3ccccc32)c2ccccc21 | 16 | 0 | 4 | 16
O=C(CSc1ccc2ccccc2n1)N1CCC(c2noc3ccc(F)cc23)CC1 | 35 | 0 | nt | 12
CCOC(=O)c1c(-c2cccs2)csc1NC(=O)CN1CCOCC1 | 72* | -1 | -7 | -6
CC(C)N(C(=O)CSc1nnc(Cn2nnc3ccccc32)n1C)C(C)C | 3 | 0 | nt | -11
O=C(CSc1ncnc2c1oc1ccccc12)Nc1nccs1 | -17 | 0 | -9 | -3
Clc1ccc(C2=CC(c3ccco3)n3ncnc3N2)cc1 (stereo unspecified) | -8 | 0 | nt | -5
COC(=O)Cc1ccc(NC(=S)N2CCN(c3cc(Cl)ccc3C)CC2)cc1 | 26 | 0 | -2 | -8
Cc1ccc(C2=Nc3ccccc3N=C(C(Cl)Cl)C2)cc1 | 84* | 0 | 2 | -47
COc1cc(/C=C2\SC(c3ccc(C)cc3)=NC2=O)ccc1O | 86* | 0 | nt | -5
SMILES | CHOP inh | Hsp70 activator | S1P3 antagonist | Mdm2 ligase inh
COC(=O)c1cc2c(ccn2-c2ccc(F)cc2)n1CC(C)C | 23 | 0 | nt | -8
CC(C)(C)c1cc(=O)n(-c2ccccc2)[nH]1 | 70* | 0 | -9 | -11
O=C(NCc1ccccc1)N1CCN(c2ccc(Cl)c(Cl)c2)CC1 | 76* | 0 | -6 | -4
CO/N=C/c1ccc(Sc2ccc(C)cc2)c([N+](=O)[O-])c1 | 49 | 0 | nt | -6
O=C(NC1CCCCCC1)c1cc2n(n1)C(C(F)(F)F)CC(c1ccco1)N2 (stereo unspecified) | 74* | 0 | -12 | -11
O=C(OCc1ccc(Cl)c(Cl)c1)c1cnccn1 | 42 | 0 | nt | -6
COc1ccc(/C=C2\SC(c3ccc(C)cc3)=NC2=O)cc1OC | 37 | 0 | nt | -5
COC(=O)c1sc(N2CCN(c3ccc(Cl)cc3)CC2)nc1N | 9 | 0 | -31 | -1
